BindingDB's records for doi:10.1021/jm9600205 (National Institute of Diabetes, 1996)

Molecular target: Adenosine receptor A2a (Rattus norvegicus, UniProt P30543)
Assay: Displacement of [3H]-CGS- 21680 binding to Adenosine A2A receptor in rat striatal membranes
Procedure, shortened: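 Adenosine deaminase (3 units/mL) present during preparation, 30 min preincubation at 30 °C and incubation. At least five competitor concentrations over 3 orders of magnitude.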

Sequence of Adenosine receptor A2a (P30543 whole entry): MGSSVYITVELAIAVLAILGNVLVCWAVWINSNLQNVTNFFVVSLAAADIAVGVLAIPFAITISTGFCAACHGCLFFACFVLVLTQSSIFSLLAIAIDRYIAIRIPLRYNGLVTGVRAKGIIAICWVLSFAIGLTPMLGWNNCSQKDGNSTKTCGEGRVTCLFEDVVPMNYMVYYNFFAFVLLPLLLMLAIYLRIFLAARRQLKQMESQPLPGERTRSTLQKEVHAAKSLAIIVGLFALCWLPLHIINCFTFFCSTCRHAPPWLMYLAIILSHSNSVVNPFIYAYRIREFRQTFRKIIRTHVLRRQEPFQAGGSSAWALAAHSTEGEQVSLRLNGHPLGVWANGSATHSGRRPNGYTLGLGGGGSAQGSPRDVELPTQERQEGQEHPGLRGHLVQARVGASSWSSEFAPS

| Ki [µM] | Compound |
| --- | --- |
| 46.1 | CCOC(=O)C1=C(C)N=C(C)C(C(=O)OC)C1C (configuration not stated) [2,4,6-Trimethyl-1,4-dihydro-pyridine-3,5-dicarboxylic acid 3-ethyl ester 5-methyl ester] |
| 35.9 | CCOC(=O)C1=C(c2ccccc2)N=C(C)C(C(=O)OCC)C1C (configuration not stated) [2,4-Dimethyl-6-phenyl-1,4-dihydro-pyridine-3,5-dicarboxylic acid diethyl ester] |
